Screening results: PubChem, several laboratories
The list is not random: actives were taken first. Their share in the collection is about 1.4%.
Arr AP2 block: human beta-arrestin and AP2 interaction inhibition; FITC-arrestin peptide / GST-AP2 beads, flow cytometry; AP2 beta2 appendage carries R879A mutation; inhibition, % at 10 µM; actives 0.31% (n = 340,000); AID 504490;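 active = inhibition above a set limit, near 3 SD of compounds lacking own fluorescence, cut at about 54% in these data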
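Material – AP2 appendage R879A on GSH beads · Buffer or medium – PBS with 0.05% Tween 20 and 0.1% BSA · Probe or stimulus – fluorescein-tagged arrestin peptide at 50 nM final · Incubation – compound with beads 12 min RT, then probe 1 h RT · Detection – high-throughput flow cytometry of beads, ex 488, em 535 nm · Evaluation – percent response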
HTR5A ag ctr: counter-screen for OPRM1-OPRD1 agonists: human HTR5A agonism; HTR5A agonist assay, luminescence, cell-based; P47898; activation, % at 9.3 µM; actives 0.61% (n = 340,000); in the data active = activation mostly above about 9.5%, no sharp cut-off; inactive = mostly below about 7.6%
MOR-DOR inv ag: inverse agonists of human mu-delta opioid receptor heterodimerization; P35372+P41143; cell-based MOR-DOR heterodimer luminescence, inverse agonism; inhibition, % at 9.3 µM; actives 0.21% (n = 340,000); AID 504357; in the data active = inhibition above about 22%, passing the limit was not always enough
Target sequence (P35372 whole entry, looked up): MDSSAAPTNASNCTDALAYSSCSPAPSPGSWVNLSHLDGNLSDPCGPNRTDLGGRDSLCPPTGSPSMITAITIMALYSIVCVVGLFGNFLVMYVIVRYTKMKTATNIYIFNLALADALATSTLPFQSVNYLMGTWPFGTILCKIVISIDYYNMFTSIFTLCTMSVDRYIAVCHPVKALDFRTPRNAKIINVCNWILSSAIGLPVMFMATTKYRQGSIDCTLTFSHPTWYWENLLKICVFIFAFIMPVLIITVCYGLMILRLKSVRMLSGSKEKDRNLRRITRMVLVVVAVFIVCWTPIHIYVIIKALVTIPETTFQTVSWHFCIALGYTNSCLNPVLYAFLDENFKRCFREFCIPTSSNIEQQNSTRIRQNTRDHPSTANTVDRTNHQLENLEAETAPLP
Target sequence (P41143 whole entry, looked up): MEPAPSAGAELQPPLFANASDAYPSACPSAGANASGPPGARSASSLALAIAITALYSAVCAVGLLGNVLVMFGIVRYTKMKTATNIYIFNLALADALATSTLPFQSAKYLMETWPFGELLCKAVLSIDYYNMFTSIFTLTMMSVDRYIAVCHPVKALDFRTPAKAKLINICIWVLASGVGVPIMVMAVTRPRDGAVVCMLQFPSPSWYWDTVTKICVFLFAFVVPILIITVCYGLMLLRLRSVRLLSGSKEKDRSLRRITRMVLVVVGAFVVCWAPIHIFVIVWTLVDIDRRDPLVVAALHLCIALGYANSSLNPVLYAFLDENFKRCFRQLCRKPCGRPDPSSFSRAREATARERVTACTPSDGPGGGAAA
DAGLB inhibitor: blocks human DAGLB lipase activity | Q8NCG7 | HEK293T DAGLB membrane lysate, EnzChek fluorogenic substrate | inhibition, % at 5.17 µM | actives 0.059% (n = 340,000); in the data active = inhibition above about 34%
HTR5A inv ctr: inverse agonist of human HTR5A in OPRM1-OPRD1 counter-screen; P47898; HTR5A cell line, luminescence, inverse agonism; inhibition, % at 9.3 µM; actives 0.083% (n = 340,000); AID 504634; in the data active = inhibition mostly above about 23%, no sharp cut-off; inactive = mostly below about 18%
MOR-DOR ag-1: agonists of human mu-delta opioid receptor heterodimerization. P35372+P41143. cells, OPRM1-OPRD1 heterodimerization, luminescence. activation, % at 9.3 µM. actives 0.3% (n = 340,000). AID 504326
MOR-DOR ag-2: promotes OPRM1-OPRD1 heterodimerization in HTR5A counter-screen; actives 13% (n = 800); shares compounds with HTR5A ag ctr; activation, % at 9.3 µM; U2OS counter-screen cells, complementation luminescence, 3 h
HTR5A ag conf: HTR5A (human) agonism, confirmation; shares compounds with HTR5A ag ctr; activation, % at 9.3 µM; actives 17% (n = 800); HTR5A agonist cell assay, luminescence; in the data active = activation above about 17%
Hits are given with their value; – = inactive; · = no result shown. Rule as the data show it, unless noted: active = activation above about 18%; inactive = the rest.

SMILES	Arr AP2 block	HTR5A ag ctr	MOR-DOR inv ag	DAGLB inhibitor	HTR5A inv ctr	MOR-DOR ag-1	MOR-DOR ag-2	HTR5A ag conf
O=c1[nH]c(C2CCN(S(=O)(=O)Cc3ccccc3)CC2)nc2c1nnn2Cc1cccc(Cl)c1	–	14	–	–	–	–	–	–
CC(C)OCCCN1CC(=O)N2C(c3ccccc3)c3[nH]c4ccccc4c3C[C@H]2C1=O (stereo partly specified)	–	–	–	–	–	–	·	·
Cc1ccc(C(=O)NC(C)c2ccc(F)cc2)cc1 (stereo unspecified)	–	–	–	–	–	–	·	·
CCC/C=C/c1ccc(CN2C(CC(C)C)C(=O)N(Cc3cn(Cc4ccco4)nn3)CCS2(=O)=O)cc1 (stereo unspecified)	·	·	·	–	·	·	·	·
CCC(=O)N1CCc2cc(Br)c(S(=O)(=O)CCC(=O)NCCc3ccccc3)cc21	–	–	–	–	–	–	·	·
O=S(=O)(c1cccc(NC(=S)N2CCN(c3cccc(Cl)c3)CC2)c1)C(F)F	–	15.3	–	–	–	–	30.9	–
CCN(CC)C(=O)C1=C(C)N(Cc2ccc(C(C)(C)C)cc2)C(=O)C(CC(=O)NCCCN(C)C)C1 (stereo unspecified)	·	·	·	–	·	·	·	·
Cc1ccc(NC(=O)C2C3/C=C\CCCCC32)cc1C (stereo unspecified)	–	20	–	–	–	–	–	–
C=CCn1c(SCC(=O)c2ccc(OC)cc2)nnc1-c1cc2cccc(OC)c2o1	–	15	–	–	–	–	–	–
O=C(Nc1nc(-c2cccs2)cs1)c1ccc(S(=O)(=O)N2CCCCC2)cc1	–	19	–	–	–	–	–	–
CCCCn1c(N)c(N(CCC(C)C)C(=O)COC(=O)Cc2ccc(Cl)cc2)c(=O)[nH]c1=O	–	–	–	–	–	–	·	·
Cc1cc(N2CCN(C(=O)/C=C/C(=O)O)CC2)c2ccccc2n1	–	15	–	–	–	–	–	–
COc1ccccc1N1CCN(C(=O)c2cccc(C(=O)N3CCN(c4ccccc4OC)CC3)c2)CC1	–	15.5	–	–	–	–	–	–
COc1cc(CCNc2ccc3nnc(-c4ccccc4)n3n2)cc(OC)c1OC	–	17.4	–	–	–	–	–	–
COc1ccc(OC)c(CN2CCN(C(=O)c3cccc(S(=O)(=O)N(C)c4ccccc4)c3)CC2)c1	·	·	·	–	·	·	·	·
C/C(=N\NC(=O)CNc1cccc(C)c1)c1ccc(Br)s1	–	25	–	–	–	–	–	34
Cc1nc2ccccc2n1CC(=O)c1ccc(O)c(O)c1	–	22	–	–	–	–	–	21
COc1ccc(OC)c(N(CC(=O)NCC2CCCO2)S(=O)(=O)c2ccccc2)c1 (stereo unspecified)	–	–	–	–	–	–	·	·
CCc1nnc(SCC(=O)NC2CCCCC2)nc1CC	–	–	–	–	–	–	·	·
Cn1cc(C(=O)NCC2COc3ccccc3O2)c(=O)c2cc(S(=O)(=O)N3CCCCC3)ccc21 (stereo unspecified)	–	49	–	–	–	–	–	–
O=S(=O)(N/N=C\C=C\c1ccccc1)c1ccc(Br)cc1	–	19.5	–	–	–	–	–	–
CC1CCCC(NC(=O)COC(=O)c2cc(S(=O)(=O)N3CCOCC3)ccc2F)C1C (stereo unspecified)	–	18	–	–	–	–	–	–
CN(C)c1ccc(NC(=S)N2CCN(c3ncc(C(F)(F)F)cc3Cl)CC2)cc1	–	16	–	–	–	–	–	–
CCn1cc(CN2CCC(n3nccc3NC(=O)CCOc3ccccc3)CC2)cn1	–	–	–	–	–	–	·	·
CC1CCC/C(=C\c2ccc(O)cc2)C1=O (stereo unspecified)	–	–	–	–	–	–	·	·
SMILES	Arr AP2 block	HTR5A ag ctr	MOR-DOR inv ag	DAGLB inhibitor	HTR5A inv ctr	MOR-DOR ag-1	MOR-DOR ag-2	HTR5A ag conf
CCSC1=N/C(=C\c2cccnc2)C(=O)N1c1ccccc1	–	–	–	–	–	–	·	·
CN(C)C1CCCCC=CC(=O)NC1 (stereo unspecified)	·	·	·	–	·	·	·	·
CN(C)C(=S)N=c1ssc(=S)n1Cc1cccnc1	–	–	–	–	–	–	·	·
CCNC(=O)c1ccc(-n2nc(C(F)(F)F)c3c2CCCC3)cc1	–	16	–	–	–	–	–	36
CC(=O)NC12CC3CC(C1)CC(C(=O)Nc1cccc(S(=O)(=O)N4CCCCCC4)c1)(C3)C2	–	–	–	–	–	–	·	·
Clc1ccccc1C=NNc1ccccn1	–	–	–	–	–	–	·	·
Cc1nn(Cc2ccc(F)cc2)c2sc(C(=O)Nc3nccs3)cc12	–	21	–	–	–	–	–	–
O=C(C1CCN(CCc2ccccc2)CC1)N1CCOCC1	–	–	–	–	–	–	·	·
CN1C(=O)c2cccc3c(S(=O)(=O)Nc4ccc(O)c(C(=O)O)c4)ccc1c23	–	–	–	–	–	–	·	·
CN1C(=O)c2cccc3c(S(=O)(=O)N4CCCC4C(=O)O)ccc1c23 (stereo unspecified)	–	17	–	–	–	–	–	–
CN(Cc1ccccc1)C(=O)c1[nH]cnc1C(=O)Nc1ccccc1F	·	·	·	–	·	·	·	·
Cn1cccc1Cc1nnc(SCC(=O)NC2CCCC2)n1-c1ccc(F)cc1	–	–	–	–	–	–	·	·
O=C(c1ccoc1)N1CCN(c2cc(-c3cccnc3)nc3cc(-c4cccc(Cl)c4)nn23)CC1	·	·	·	–	·	·	·	·
CC1CN(c2ccccc2)CCN1C(=O)c1cc(COc2c(F)cccc2F)on1 (stereo unspecified)	–	14	–	–	–	–	–	87
COc1cc(/C=C(\C(=O)O)c2ccc(S(=O)(=O)N3CCCC3)s2)ccc1OCCC(C)C	–	–	–	–	–	–	·	·
Cc1ccc(C)c(NC(=O)CN2C(=O)C3CC=CCC3C2=O)c1 (stereo unspecified)	·	·	·	–	·	·	·	·
O=C(NC1CCN(Cc2ccccc2)CC1)c1cccc(S(=O)(=O)Nc2ccc(SC(F)F)cc2)c1	–	18.7	–	–	–	–	–	–
COc1cccc(NC(=S)N2CCCN(Cc3ccc(F)cc3)C2)c1	–	33	–	–	–	–	–	26
N#CCC(=O)Nc1ccc(C(=O)Nc2cccc(S(=O)(=O)N3CCCC3)c2)cc1	·	·	·	–	·	·	·	·
Cc1cc(C)nc(NC(=NCCc2c[nH]c3ccccc23)NC(=O)Nc2ccccc2)n1	–	–	–	–	–	–	·	·
CCNC(=S)NNc1nncc2ccccc12	–	16.1	–	–	–	–	35.7	–
COc1ccc(S(=O)(=O)N2CCC3CC2c2cc(N4CCOCC4)ccc23)cc1 (stereo unspecified)	–	–	–	–	–	–	·	·
Cc1nn(Cc2ccccc2Cl)c2sc(C(=O)Nc3nccs3)cc12	–	–	–	–	–	–	·	·
